pIC50, pKi: −log10 of the molar value. Calls of active or inactive are those of the source. The calls are words filed in the database; no cut-off is given here.
How the values were obtained:
[1] = biological target: T1, Sialidase (Clostridium perfringens) (UniProt P10481); assay: Inhibition of Clostridium perfringens neuraminidase at 10 times IC50 by spectrofluorimetry
T1 sequence (whole entry): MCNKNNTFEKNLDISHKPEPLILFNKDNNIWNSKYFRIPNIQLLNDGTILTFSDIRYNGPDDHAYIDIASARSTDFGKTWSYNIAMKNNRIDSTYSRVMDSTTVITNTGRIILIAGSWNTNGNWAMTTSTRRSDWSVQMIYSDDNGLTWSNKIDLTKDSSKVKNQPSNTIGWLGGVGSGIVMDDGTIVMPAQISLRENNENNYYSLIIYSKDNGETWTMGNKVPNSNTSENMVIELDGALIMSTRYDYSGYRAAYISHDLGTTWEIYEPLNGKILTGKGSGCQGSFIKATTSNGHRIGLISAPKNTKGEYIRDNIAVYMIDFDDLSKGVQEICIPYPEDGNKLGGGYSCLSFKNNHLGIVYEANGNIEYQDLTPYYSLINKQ
Procedure, shortened: (§1)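 Reversibility by jump dilution: enzyme pre-incubated 15 min with compound at 100-fold assay enzyme level (0.125 U/mL), then diluted 1/100 into acetate buffer with substrate. Progress curves of fluorescence over 30 min compared with enzyme pre-incubated and diluted without compound.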

Sialidase [2] = biological target: T2, Sialidase (Clostridium perfringens, UniProt P10481); assay: (§2) Inhibition of Clostridium perfringens neuraminidase assessed as inhibition of 4-MU-NANA hydrolysis after 10 mins by spectrofluorimetry
T2 sequence (P10481 whole entry): T1 sequence (whole entry)
Procedure, shortened: (§3)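 Enzyme at 0.05 U/mL in 0.04 M sodium acetate pH 5.0 with compound (DMSO stock diluted in buffer) and 4-MU-NANA (1 mM stock); 10 min at 37 °C. Stopped with 0.1 M glycine–NaOH pH 10.4; 4-methylumbelliferone read at ex 360/em 440 nm. IC50 from regression, mean ± SD of three replicates.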

[3] = biological target: T1, Sialidase (Clostridium perfringens); assay: as §2; procedure, shortened: as §3
[4] = biological target: T1, Sialidase (Clostridium perfringens); assay: Inhibition of Clostridium perfringens neuraminidase at 0.1 times IC50 by spectrofluorimetry; procedure, shortened: as §1
Sialidase [5] = biological target: Sialidase (Vibrio cholerae serotype O1 (strain ATCC 39315 / El Tor Inaba N16961), UniProt P0C6E9); assay: (§4) Inhibition of Vibrio cholerae neuraminidase assessed as inhibition of 4-MU-NANA hydrolysis after 30 mins by spectrofluorimetry
Sequence of Sialidase (Vibrio cholerae serotype O1 (strain ATCC 39315 / El Tor Inaba N16961), UniProt P0C6E9) (P0C6E9 whole entry, one chain of several): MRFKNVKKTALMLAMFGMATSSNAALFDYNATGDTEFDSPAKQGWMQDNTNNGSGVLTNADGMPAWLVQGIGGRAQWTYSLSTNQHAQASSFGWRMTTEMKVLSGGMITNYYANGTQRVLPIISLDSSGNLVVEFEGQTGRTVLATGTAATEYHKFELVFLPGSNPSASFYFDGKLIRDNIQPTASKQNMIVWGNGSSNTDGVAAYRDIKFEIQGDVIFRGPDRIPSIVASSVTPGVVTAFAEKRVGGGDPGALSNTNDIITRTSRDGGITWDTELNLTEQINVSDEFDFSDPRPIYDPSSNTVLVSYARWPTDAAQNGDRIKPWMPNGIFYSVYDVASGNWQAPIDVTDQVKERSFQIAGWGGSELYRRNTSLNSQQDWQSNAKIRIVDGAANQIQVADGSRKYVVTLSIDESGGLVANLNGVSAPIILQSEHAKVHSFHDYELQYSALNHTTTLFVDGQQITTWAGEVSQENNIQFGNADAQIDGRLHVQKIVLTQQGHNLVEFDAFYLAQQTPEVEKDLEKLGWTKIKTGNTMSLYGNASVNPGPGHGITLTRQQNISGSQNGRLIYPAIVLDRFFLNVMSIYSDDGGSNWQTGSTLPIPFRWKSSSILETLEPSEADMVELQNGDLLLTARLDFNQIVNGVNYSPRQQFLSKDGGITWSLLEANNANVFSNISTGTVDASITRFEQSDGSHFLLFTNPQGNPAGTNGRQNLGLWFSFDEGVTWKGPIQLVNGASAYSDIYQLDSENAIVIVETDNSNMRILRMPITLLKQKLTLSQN
Procedure, shortened: (§5)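 V. cholerae enzyme (8.3 U) with compound in 50 mM MES, 6 mM CaCl2, pH 5.6, pre-incubated 30 min at 37 °C with shaking. 4-MU-NANA added at 25 µM final, 30 min at 37 °C, then quenched with 0.25 M glycine pH 10.0. Read at ex 360/em 440 nm, blank-corrected, expressed as % of no-inhibitor control, at least triplicate.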

[6] = biological target: Sialidase (Vibrio cholerae serotype O1 (strain ATCC 39315 / El Tor Inaba N16961)) (UniProt P0C6E9); assay: as §4; procedure, shortened: as §5
Sequence of Sialidase (Vibrio cholerae serotype O1 (strain ATCC 39315 / El Tor Inaba N16961)) (P0C6E9 whole entry, one chain of several): as above

[7] = biological target: T1, Sialidase (Clostridium perfringens); assay: Reversible inhibition of Clostridium perfringens neuraminidase at 0.1 times IC50 pre-incubated for 15 mins by spectrofluorimetry; procedure, shortened: as §1
[8] = biological target: T1, Sialidase (Clostridium perfringens); assay: Reversible inhibition of Clostridium perfringens neuraminidase at 10 times IC50 pre-incubated for 15 mins by spectrofluorimetry; procedure, shortened: as §1
[9] = biological target: T1, Sialidase (Clostridium perfringens); assay: Noncompetitive inhibition of Clostridium perfringens neuraminidase by Lineweaver-Burke plot analysis
[10] = biological target: T1, Sialidase (Clostridium perfringens); assay: Noncompetitive inhibition of Clostridium perfringens neuraminidase by Dixon plot analysis
Procedure, shortened: (§6)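 Dixon plots of 1/v against [I] at each substrate concentration, rates from unquenched fluorometric 4-MU-NANA hydrolysis (ex 360/em 440 nm); Ki read from the x-axis value where lines intersect.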

Sialidase [11] = biological target: T2, Sialidase; assay: Noncompetitive inhibition of Clostridium perfringens neuraminidase
Procedure, shortened: (§7)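 Kinetics run in acetate-buffer 4-MU-NANA fluorometric assay without stop solution, product read immediately at ex 360/em 440 nm across substrate and inhibitor concentrations. Mode assigned from Lineweaver–Burk and Dixon plots; Ki from x-axis intersection of lines.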

Sialidase [12] = biological target: T2, Sialidase; assay: Competitive inhibition of Clostridium perfringens neuraminidase; procedure, shortened: as §7
[13] = biological target: T1, Sialidase (Clostridium perfringens); assay: Competitive inhibition of Clostridium perfringens neuraminidase by Lineweaver-Burke plot analysis
[14] = biological target: T1, Sialidase (Clostridium perfringens); assay: Competitive inhibition of Clostridium perfringens neuraminidase by Dixon plot analysis; procedure, shortened: as §6
Vibrio cholerae [15] = assay: Antibacterial activity against Vibrio cholerae 16961 infected in human HeLa cells assessed as inhibition of bacterial adherence to host cell at 3 to 10 ug/ml pre-incubated for 1 hr before infection measured after 30 mins of infection by Giemsa staining; format: functional, organism-based
Vibrio cholerae [16] = assay: Antibacterial activity against Vibrio cholerae 16961 at 3 to 10 ug/ml after 24 hrs; format: functional, organism-based
[17] = biological target: Sialidase (Vibrio cholerae serotype O1 (strain ATCC 39315 / El Tor Inaba N16961)) (UniProt P0C6E9); assay: Inhibition of Vibrio cholerae neuraminidase assessed as inhibition of 4-MU-NANA hydrolysis at 30 ug/mL after 10 mins by spectrofluorimetry
[18] = biological target: T1, Sialidase (Clostridium perfringens); settings: 20 ug/mL

Row | Compound | inhibition [1] [%] | pIC50 (Sialidase [2]) | Activity [3] | inhibition [4] [%] | pIC50 (Sialidase [5]) | Activity [6] | inhibition [7] | inhibition [8] | inhibition [9] | inhibition [10] | pKi (Sialidase [11]) | pKi (Sialidase [12]) | inhibition [13] | inhibition [14] | Activity (Vibrio cholerae [15]) | Activity (Vibrio cholerae [16]) | inhibition [17] [%] | inhibition [18] [%]
1 | CC1(C)Oc2ccc3c(c2CC1O)O[C@H]1c2ccc(O)cc2OC[C@@H]31 (stereo partly drawn) [ERYTHRIBYSSIN D] | 91 | 4.11 | Dose-dependent effect | 9 | 4.34 | Dose-dependent effect | Active | Active |  |  |  |  |  |  |  |  |  | 
2 | CC(C)=CCc1cc2c(cc1O)O[C@H]1c3ccc(O)cc3OC[C@@H]21 [SOPHORAPTEROCARPAN A] | 91 | 5.70 | Dose-dependent effect | 9 | 4.94 |  | Active | Active | Active | Active | 5.75 |  |  |  |  |  |  | 
3 | CC(C)=CCc1cc2c(cc1O)OC[C@@]1(O)c3ccc4c(c3O[C@@H]21)C=CC(C)(C)O4 [ERYSUBIN E] | 91 | 5.89 | Dose-dependent effect | 9 | 4.71 | Dose-dependent effect | Active | Active | Active | Active | 6.62 |  |  |  |  |  |  | 
4 | CC1(C)C=Cc2cc3c(cc2O1)O[C@H]1c2ccc(O)cc2OC[C@@H]31 [ISONEORAUTENOL] | 91 | 4.85 | Dose-dependent effect | 9 | 4.19 | Dose-dependent effect | Active | Active | Active | Active | 4.96 |  |  |  |  |  |  | 
5 | CC1(C)C=Cc2c(ccc3c2O[C@H]2c4ccc(O)cc4OC[C@@H]32)O1 [PHASEOLIN] |  | 4.47 |  |  | 4.50 | Dose-dependent effect |  |  |  |  |  | 5.32 |  |  |  |  |  | 
6 | CC(C)=CCc1cc2c(cc1O)OC[C@H]1c3ccc4c(c3O[C@@H]21)CC(O)C(C)(C)O4 (stereo partly drawn) [ERYSUBIN D] | 91 | 4.58 | Dose-dependent effect | 9 | 4.58 | Dose-dependent effect | Active | Active |  |  |  | 4.82 | Active | Active |  |  |  | 
7 | CC1(C)Oc2ccc3c(c2CC1O)O[C@@H]1c2ccc(O)cc2OC[C@H]31 (stereo partly drawn) [ERYTHRIBYSSIN M] | 91 | 3.69 | Dose-dependent effect | 9 | 4.11 | Dose-dependent effect | Active | Active |  |  |  |  |  |  |  |  |  | 
8 | COc1ccc2c(c1CC=C(C)C)O[C@H]1c3cc(CC=C(C)C)c(O)cc3OC[C@@]21O [ERYSTAGALLIN A] | 91 | 5.69 | Dose-dependent effect | 9 | 4.56 | Dose-dependent effect | Active | Active | Active | Active | 5.74 |  |  |  |  |  |  | 
9 | CC(C)=CCc1c(O)ccc2c1O[C@H]1c3cc4c(cc3OC[C@@H]21)OC(C)(C)C(O)C4 (stereo partly drawn) [ERYTHRIBYSSIN L] | 91 | 5.55 | Dose-dependent effect | 9 | 4.57 |  | Active | Active | Active | Active | 5.38 |  |  |  |  |  |  | 
10 | CC(C)=CCc1c(O)ccc2c3c(oc12)-c1cc(C=O)c(O)cc1OC3 [ERYTHRIBYSSIN O] | 91 | 5.88 | Dose-dependent effect | 9 | 6.46 | Dose-dependent effect | Active | Active | Active | Active | 5.92 |  |  |  |  |  |  | 
11 | Oc1ccc2c(c1)O[C@H]1c3ccc(O)cc3OC[C@@H]21 | 91 | 5.19 | Dose-dependent effect | 9 | 4.53 | Dose-dependent effect | Active | Active | Active | Active | 5.42 |  |  |  |  |  |  | 
12 | CC(C)=CCc1cc2c(cc1O)OC[C@H]1c3ccc(O)cc3O[C@@H]21 [CALOPOCARPIN] | 91 | 5.80 | Dose-dependent effect | 9 | 5.12 |  | Active | Active | Active | Active | 5.68 |  |  |  | Active | inactive |  | 
13 | CC1(C)C=Cc2cc3c(cc2O1)OC[C@H]1c2ccc(O)cc2O[C@@H]31 [NEORAUTENOL] | 91 | 4.70 | Dose-dependent effect | 9 | 4.27 | Dose-dependent effect | Active | Active | Active | Active | 4.66 |  |  |  |  |  |  | 
14 | COc1ccc2c3c(oc2c1CC=C(C)C)-c1ccc(O)cc1OC3 [ERYVARIN D] |  | 5.68 |  |  | 5.48 | Dose-dependent effect |  |  |  |  | 5.59 |  |  |  |  |  |  | 
15 | O=c1c(O)c(-c2ccc(O)c(O)c2)oc2cc(O)cc(O)c12 [QUERCETIN] |  | 4.60 | Dose-dependent effect |  |  |  |  |  |  |  |  |  |  |  |  |  | 29.3 | 48.9
16 | COc1ccc2c(c1CC=C(C)C)O[C@H]1c3ccc(O)cc3OC[C@@]21O [ERYTHRABYSSIN I] | 91 | 5.64 | Dose-dependent effect | 9 | 4.66 | Dose-dependent effect | Active | Active | Active | Active | 6.51 |  |  |  |  |  |  | 
